Here are results for 3 molecules from ChEMBL document CHEMBL4007505 (J Med Chem, 2017).

For assay [1], the target named is T1, Sodium-dependent dopamine transporter (Homo sapiens, UniProt Q01959). Briefly: Inhibition of [3H]WIN35,428 binding to recombinant human DAT expressed in HEK293 cell membranes at 10 uM pre-incubated for 10 mins before radioligand addition and measured 90 mins after radioligand addition by micro beta scintillation counting analysis relative to control.
Assay [2] addresses Sigma intracellular receptor 2 (Rattus norvegicus, UniProt Q5U3Y7). Put plainly: Displacement of [3H]DTG from rat sigma 2 receptor. (In general: In a radioligand displacement assay an active substance lowers the binding of a labelled ligand.)
For assay [3], the target named is T2, 5-hydroxytryptamine receptor 2C (Homo sapiens, UniProt P28335).
T2 sequence (P28335 whole entry): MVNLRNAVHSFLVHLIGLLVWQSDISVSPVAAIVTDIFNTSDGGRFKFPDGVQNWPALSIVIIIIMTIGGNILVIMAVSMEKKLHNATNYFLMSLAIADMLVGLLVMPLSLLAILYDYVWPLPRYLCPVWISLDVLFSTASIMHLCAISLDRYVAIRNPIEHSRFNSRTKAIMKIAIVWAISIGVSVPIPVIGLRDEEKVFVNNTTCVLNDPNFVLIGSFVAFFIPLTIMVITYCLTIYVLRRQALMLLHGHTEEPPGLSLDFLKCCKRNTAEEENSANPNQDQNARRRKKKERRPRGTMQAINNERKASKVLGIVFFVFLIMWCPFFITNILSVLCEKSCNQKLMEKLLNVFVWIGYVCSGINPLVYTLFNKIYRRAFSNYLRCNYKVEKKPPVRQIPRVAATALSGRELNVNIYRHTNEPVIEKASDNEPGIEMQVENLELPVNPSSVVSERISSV
Briefly: Displacement of [3H]Mesulergine from human 5-HT2C receptor.

The target of assay [4] is T3, Adenosine receptor A3 (Homo sapiens, UniProt P0DMS8).
T3 sequence (P0DMS8 whole entry): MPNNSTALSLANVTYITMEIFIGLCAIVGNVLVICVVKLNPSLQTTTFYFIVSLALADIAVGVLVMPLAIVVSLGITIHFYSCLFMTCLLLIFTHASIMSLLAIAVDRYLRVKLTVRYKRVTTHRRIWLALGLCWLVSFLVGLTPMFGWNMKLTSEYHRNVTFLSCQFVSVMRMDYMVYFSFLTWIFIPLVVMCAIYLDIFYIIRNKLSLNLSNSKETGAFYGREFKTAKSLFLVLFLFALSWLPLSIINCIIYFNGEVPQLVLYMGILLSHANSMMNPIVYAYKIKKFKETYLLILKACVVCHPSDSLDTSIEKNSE
Put plainly: Displacement of [125I]N6-(4-amino-3-iodobenzyl)adenosine-5'-N-methyluronamide from human A3AR expressed in HEK293T cells pre-incubated for 10 mins before radioligand addition and measured 90 mins after radioligand addition by micro beta scintillation counting analysis relative to control. The format is cell-based, HEK-293T.

For assay [5], the target named is T4, Adenosine receptor A3 (Mus musculus) (UniProt Q61618).
T4 sequence (whole entry): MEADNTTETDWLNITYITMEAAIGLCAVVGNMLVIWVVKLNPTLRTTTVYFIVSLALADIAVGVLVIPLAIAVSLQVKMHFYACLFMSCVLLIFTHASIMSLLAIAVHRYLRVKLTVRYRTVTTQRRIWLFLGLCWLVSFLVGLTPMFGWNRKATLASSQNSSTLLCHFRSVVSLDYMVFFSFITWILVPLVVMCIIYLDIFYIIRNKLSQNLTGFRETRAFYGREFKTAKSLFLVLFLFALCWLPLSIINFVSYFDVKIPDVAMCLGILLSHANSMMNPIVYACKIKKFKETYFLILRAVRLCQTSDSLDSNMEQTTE
Put plainly: Displacement of [125I]N6-(4-amino-3-iodobenzyl)adenosine-5'-N-methyluronamide from mouse A3AR expressed in HEK293T cells at 10 uM pre-incubated for 10 mins before radioligand addition and measured 90 mins after radioligand addition by micro beta scintillation counting analysis relative to control. The format is cell-based.

Assay [6] deals with T1, Sodium-dependent dopamine transporter. Put plainly: Enhancing of [3H]WIN35,428 binding to recombinant human DAT expressed in HEK293 cell membranes at 10 uM pre-incubated for 10 mins before radioligand addition and measured 90 mins after radioligand addition by micro beta scintillation counting analysis relative to control.
For assay [7], the target named is Sigma non-opioid intracellular receptor 1 (Rattus norvegicus, UniProt Q9R0C9). Briefly: Displacement of [3H]Pentazocine from rat sigma 1 receptor.
Sigma non-opioid intracellular receptor 1, sequence (Q9R0C9 whole entry): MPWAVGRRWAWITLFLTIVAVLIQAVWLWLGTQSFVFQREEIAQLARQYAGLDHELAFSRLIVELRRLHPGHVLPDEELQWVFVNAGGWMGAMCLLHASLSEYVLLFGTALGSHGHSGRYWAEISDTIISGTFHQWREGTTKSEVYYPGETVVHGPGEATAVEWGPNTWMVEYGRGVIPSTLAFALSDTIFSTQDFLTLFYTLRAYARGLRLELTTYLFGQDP
Assay [8] deals with Muscarinic acetylcholine receptor M5 (Homo sapiens, UniProt P08912). Put plainly: Displacement of [3H]QNB from human muscarinic M5 receptor.
Muscarinic acetylcholine receptor M5, sequence (P08912 whole entry): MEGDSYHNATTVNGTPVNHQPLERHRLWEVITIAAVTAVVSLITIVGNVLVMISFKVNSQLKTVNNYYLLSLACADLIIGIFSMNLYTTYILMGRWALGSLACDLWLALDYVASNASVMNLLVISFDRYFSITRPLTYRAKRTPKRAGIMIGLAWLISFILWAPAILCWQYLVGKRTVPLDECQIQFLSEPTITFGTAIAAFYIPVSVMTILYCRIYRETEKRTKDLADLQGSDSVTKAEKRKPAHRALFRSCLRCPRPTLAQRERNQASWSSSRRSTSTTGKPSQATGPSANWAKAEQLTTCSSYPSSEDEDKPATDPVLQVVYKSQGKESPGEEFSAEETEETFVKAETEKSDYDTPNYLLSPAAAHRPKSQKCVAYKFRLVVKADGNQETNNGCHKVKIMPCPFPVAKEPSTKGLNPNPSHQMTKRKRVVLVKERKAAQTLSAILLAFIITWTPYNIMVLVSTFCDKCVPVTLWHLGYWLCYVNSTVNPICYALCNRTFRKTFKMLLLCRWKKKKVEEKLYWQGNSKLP
For assay [9], the target named is Adenosine receptor A3 (Homo sapiens) (UniProt P0DMS8). Briefly: Agonist activity at human A3AR assessed as inhibition of cAMP formation at 10 uM relative to adenosine-5'-Nethyluronamide.
Assay [10] deals with T1, Sodium-dependent dopamine transporter. Put plainly: Enhancing of [125I]RTI-55 binding to recombinant human DAT expressed in HEK293 cell membranes preincubated for 10 mins followed by radioligand addition measured after 90 mins by micro beta scintillation counting analysis. More on the design: concentration or dose not given beside the values. The procedure, abridged: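 Membranes of HEK-293 cells stably expressing hDAT, hNET or hSERT. […] Compound preincubated 10 min at room temperature, then [125I]23 (40-80 pM final) or [3H]26 (1-3 nM for DAT and NET, 10-13 nM for SERT) added. Incubated 90 min at room temperature in the dark, then filtered. EC50 or Ki; mean ± SEM.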

The target in assay [11] is Sodium-dependent noradrenaline transporter (Homo sapiens, UniProt P23975). Briefly: Enhancing of [125I]RTI-55 binding to recombinant human NET expressed in HEK293 cell membranes preincubated for 10 mins followed by radioligand addition measured after 90 mins by micro beta scintillation counting analysis. The arrangement: concentration or dose not given beside the values.
Sodium-dependent noradrenaline transporter, sequence (P23975 whole entry): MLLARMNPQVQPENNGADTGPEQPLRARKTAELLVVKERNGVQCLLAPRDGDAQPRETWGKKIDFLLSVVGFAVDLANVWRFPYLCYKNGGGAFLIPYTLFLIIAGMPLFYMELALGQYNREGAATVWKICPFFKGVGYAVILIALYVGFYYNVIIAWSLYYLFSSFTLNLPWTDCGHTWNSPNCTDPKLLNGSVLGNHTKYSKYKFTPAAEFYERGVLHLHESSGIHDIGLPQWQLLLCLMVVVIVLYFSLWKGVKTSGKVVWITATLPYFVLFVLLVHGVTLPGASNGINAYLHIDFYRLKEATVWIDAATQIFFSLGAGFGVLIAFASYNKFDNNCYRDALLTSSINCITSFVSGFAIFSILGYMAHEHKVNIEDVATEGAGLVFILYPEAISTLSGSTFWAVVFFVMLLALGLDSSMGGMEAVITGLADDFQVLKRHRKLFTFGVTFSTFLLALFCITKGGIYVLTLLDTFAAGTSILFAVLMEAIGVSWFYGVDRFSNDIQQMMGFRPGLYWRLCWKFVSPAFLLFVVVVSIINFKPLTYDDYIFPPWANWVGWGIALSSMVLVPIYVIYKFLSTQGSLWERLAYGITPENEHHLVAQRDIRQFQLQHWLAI

Assay [12] concerns the target T1, Sodium-dependent dopamine transporter. Briefly: Enhancing of [3H]WIN35,428 binding to recombinant human DAT expressed in HEK293 cell membranes pre-incubated for 10 mins before radioligand addition and measured 90 mins after radioligand addition by micro beta scintillation counting analysis relative to control.
Assay [13] has the same target. Put plainly: Inhibition of recombinant human DAT expressed in HEK293 cell […] as reduction in [3H]-DA uptake incubated for 22 mins by micro beta scintillation counting analysis.
The target in assay [14] is Beta-3 adrenergic receptor (Homo sapiens, UniProt P13945). Put plainly: Displacement of [3H]CGP12177 from human adrenergic beta3 receptor.
Beta-3 adrenergic receptor, sequence (P13945 whole entry): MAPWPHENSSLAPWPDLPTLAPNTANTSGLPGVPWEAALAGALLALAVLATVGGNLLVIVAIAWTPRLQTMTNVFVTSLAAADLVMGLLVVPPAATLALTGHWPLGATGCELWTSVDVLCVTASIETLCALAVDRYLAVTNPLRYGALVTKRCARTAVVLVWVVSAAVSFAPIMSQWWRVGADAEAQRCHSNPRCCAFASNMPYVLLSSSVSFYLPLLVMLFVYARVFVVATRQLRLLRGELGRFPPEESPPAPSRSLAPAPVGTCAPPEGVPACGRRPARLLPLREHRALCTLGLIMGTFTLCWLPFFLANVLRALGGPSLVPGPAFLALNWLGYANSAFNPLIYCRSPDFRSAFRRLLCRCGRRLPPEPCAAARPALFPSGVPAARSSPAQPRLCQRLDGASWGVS
Assay [15] deals with Sodium-dependent serotonin transporter (Homo sapiens, UniProt P31645). Briefly: Inhibition of [125I]RTI-55 binding to recombinant human SERT expressed in HEK293 cell membranes preincubated for 10 mins followed by radioligand addition measured after 90 mins by micro beta scintillation counting analysis.
Sodium-dependent serotonin transporter, sequence (P31645 whole entry): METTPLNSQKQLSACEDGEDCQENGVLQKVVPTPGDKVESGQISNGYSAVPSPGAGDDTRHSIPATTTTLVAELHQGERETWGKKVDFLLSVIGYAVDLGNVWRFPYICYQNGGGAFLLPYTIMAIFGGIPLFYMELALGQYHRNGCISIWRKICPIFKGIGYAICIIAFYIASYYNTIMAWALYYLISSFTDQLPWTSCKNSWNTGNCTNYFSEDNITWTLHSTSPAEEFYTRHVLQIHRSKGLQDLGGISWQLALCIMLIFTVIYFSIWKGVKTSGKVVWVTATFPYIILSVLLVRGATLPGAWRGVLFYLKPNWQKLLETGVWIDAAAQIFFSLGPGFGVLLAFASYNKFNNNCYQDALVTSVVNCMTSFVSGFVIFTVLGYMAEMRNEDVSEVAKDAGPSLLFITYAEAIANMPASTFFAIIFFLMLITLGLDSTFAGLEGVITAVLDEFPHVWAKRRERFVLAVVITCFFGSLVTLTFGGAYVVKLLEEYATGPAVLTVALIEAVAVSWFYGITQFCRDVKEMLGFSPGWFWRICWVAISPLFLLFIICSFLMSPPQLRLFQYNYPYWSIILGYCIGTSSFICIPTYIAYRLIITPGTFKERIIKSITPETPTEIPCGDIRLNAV

Structures are written as SMILES. Active and inactive are the calls of the source. The calls are words filed in the database; no cut-off is given here.

T1 sequence (Q01959 whole entry): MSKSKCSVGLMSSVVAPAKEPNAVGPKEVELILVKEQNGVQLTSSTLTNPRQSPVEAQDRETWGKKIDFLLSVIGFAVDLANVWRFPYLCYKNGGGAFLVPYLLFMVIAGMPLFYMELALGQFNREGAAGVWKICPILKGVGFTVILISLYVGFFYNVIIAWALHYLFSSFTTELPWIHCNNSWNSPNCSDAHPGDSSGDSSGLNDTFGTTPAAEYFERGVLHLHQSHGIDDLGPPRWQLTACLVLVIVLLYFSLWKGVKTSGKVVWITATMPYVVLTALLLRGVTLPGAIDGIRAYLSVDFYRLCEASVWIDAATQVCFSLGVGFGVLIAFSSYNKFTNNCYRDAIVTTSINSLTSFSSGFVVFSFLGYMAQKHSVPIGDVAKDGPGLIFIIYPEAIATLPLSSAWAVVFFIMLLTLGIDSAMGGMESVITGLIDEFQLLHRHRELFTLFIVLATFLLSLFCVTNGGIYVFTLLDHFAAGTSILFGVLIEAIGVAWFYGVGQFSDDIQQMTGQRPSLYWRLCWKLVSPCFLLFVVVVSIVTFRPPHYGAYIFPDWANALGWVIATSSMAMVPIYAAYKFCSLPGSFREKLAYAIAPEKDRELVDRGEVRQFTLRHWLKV
Sigma intracellular receptor 2, sequence (Q5U3Y7 whole entry): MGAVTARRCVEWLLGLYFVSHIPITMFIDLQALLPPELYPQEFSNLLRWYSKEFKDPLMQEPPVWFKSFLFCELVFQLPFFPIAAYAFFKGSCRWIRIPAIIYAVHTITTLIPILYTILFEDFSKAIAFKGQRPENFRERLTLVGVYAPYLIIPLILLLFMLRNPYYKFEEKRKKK

Regarding `CCOC(=O)[C@@]12C[C@@H]1[C@@H](n1cnc3c(NC)nc(C#Cc4ccc(Cl)s4)cc31)[C@H](O)[C@@H]2O`, the inhibition entry in assay [1] was “inactive”. Besides, the Ki turned out to be 1.9 µM in assay [2]; 0.395 µM in assay [3]; 0.169 µM in assay [4]; 1.04 µM in assay [7]; 3.8 µM in [8]. Further, in [5], the inhibition stood at 18%. The Activity in assay [6] is 354%. For the same molecule, the Efficacy in [9] is 3.6%.

For `CCCNc1nc(C#Cc2ccc(Cl)s2)nc2c1ncn2[C@H]1[C@H](O)[C@H](O)[C@]2(C(=O)NC)C[C@H]12`, the results for the Activity in [10] and in [11] were 268% and 159%, respectively. The EC50 is 1.12 µM in assay [10] (read-out: EC50), 0.9 µM in assay [11] (read-out: EC50) and over 1 µM in assay [12]. Further, in assay [13], the IC50 is over 8.7 µM. Also, affinity in assay [14] was put at a Ki of 1.44 µM.

For the molecule `CNc1nc(C#Cc2ccc(Cl)s2)nc2c1ncn2[C@H]1[C@H](O)[C@H](O)[C@]2(C(=O)OCc3ccccc3)C[C@H]12`, the values for the Ki in [4] and in assay [15] were 0.00731 µM and 5.6 µM, respectively. Moreover, the inhibition in [5] turned out to be 48%. For the same molecule, the outcome in [6] was inactive.

By inhibition is commonly meant the percentage by which the read-out fell short of the control. One may read the Ki as a dissociation constant, usually derived from enzyme kinetics or from competition with a known ligand. The term EC50 denotes the midpoint of the concentration-response curve. In general, IC50 refers to the concentration needed to halve the response being measured.
